Test results published in ChEMBL document CHEMBL4118097, “Selective Inhibitors of Dual Leucine Zipper Kinase (DLK, MAP3K12) with Activity in a Model of Alzheimer's Disease” (J Med Chem, 2017).

What was measured:
[1] = target: Serine/threonine-protein kinase D1 (Homo sapiens) (UniProt Q15139); test: Inhibition of PKD1 (unknown origin) at 1 uM by FRET assay relative to control
[2] = target: Ribosomal protein S6 kinase alpha-2 (Homo sapiens) (UniProt Q15349); test: Inhibition of recombinant full length GST-tagged human RSK3 expressed in insect cells at 1 uM by FRET assay relative to control
In short: (§1)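 Single-concentration screen at 1 μM in Life Technologies SelectScreen, across a 220-kinase panel. Z′-LYTE format measures phosphorylation of a labeled peptide by FRET. Results are reported as percent inhibition.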

[3] = target: Beta-2 adrenergic receptor (Homo sapiens) (UniProt P07550); test: Binding affinity to recombinant human beta2 adrenergic receptor at 10 uM relative to control
In short: (§2)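 Broad radioligand-binding and enzyme screening panel covering 42 targets (biogenic amine and neuropeptide receptors, ion channels, neurotransmitter transporters, acetylcholinesterase). Single test concentration of 10 μM. Results expressed as binding relative to control, with a hit defined as >50% of control.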

[4] = target: High affinity nerve growth factor receptor (Homo sapiens, UniProt P04629); test: Inhibition of recombinant His-tagged human TrkA cytoplasmic domain (441 to 796 residues) expressed in baculovirus expression system by FRET assay
[5] = target: MAP kinase-interacting serine/threonine-protein kinase 1 (Homo sapiens) (UniProt Q9BUB5); test: Inhibition of recombinant human N-terminal full length GST-tagged MKNK1 expressed in baculovirus at 1 uM by FRET assay relative to control
MAP kinase-interacting serine/threonine-protein kinase 1 (Homo sapiens), sequence (Q9BUB5 whole entry, looked up): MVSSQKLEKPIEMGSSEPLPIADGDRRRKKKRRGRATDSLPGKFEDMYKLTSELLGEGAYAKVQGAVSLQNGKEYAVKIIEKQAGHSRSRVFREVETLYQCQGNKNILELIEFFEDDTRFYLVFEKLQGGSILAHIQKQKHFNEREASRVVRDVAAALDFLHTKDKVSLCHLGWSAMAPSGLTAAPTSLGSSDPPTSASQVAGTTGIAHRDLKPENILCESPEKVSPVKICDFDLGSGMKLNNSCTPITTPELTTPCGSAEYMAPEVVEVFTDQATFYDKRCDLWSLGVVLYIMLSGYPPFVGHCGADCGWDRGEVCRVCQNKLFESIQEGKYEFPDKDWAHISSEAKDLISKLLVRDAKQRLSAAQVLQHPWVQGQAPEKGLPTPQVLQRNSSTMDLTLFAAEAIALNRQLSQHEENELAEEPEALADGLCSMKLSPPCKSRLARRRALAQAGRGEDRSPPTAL

[6] = target: Calcium/calmodulin-dependent protein kinase kinase 2 (Homo sapiens) (UniProt Q96RR4); test: Inhibition of recombinant full length GST-tagged human CAMKK2 expressed in baculovirus expression system at 1 uM by FRET assay relative to control
Calcium/calmodulin-dependent protein kinase kinase 2 (Homo sapiens), sequence (Q96RR4 2-588 limits assumed): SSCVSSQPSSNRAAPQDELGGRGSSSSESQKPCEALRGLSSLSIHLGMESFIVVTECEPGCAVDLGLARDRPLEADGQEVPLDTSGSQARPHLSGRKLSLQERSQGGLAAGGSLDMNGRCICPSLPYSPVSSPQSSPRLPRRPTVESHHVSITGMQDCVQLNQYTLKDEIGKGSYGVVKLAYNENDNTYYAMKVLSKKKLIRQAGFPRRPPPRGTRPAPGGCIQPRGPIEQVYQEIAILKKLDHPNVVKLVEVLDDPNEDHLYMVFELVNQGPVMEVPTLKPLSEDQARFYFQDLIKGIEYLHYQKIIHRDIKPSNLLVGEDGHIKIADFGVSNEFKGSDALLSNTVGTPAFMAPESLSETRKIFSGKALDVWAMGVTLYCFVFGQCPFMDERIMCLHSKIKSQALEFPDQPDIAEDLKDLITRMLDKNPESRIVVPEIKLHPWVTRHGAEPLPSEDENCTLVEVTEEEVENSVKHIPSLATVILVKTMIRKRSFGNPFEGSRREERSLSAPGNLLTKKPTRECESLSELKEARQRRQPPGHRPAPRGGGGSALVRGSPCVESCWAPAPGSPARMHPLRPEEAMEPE
In short: as §1

[7] = target: Vascular endothelial growth factor receptor 1 (Homo sapiens) (UniProt P17948); test: Inhibition of recombinant GST-tagged human FLT1 cytoplasmic domain expressed in baculovirus expression system at 1 uM by FRET assay relative to control
In short: (§3)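 Single-point screen at 1 μM compound in a 220-kinase panel run by Life Technologies (SelectScreen). Z′-LYTE format: phosphorylation of a labeled peptide substrate read by FRET. Values are reported as percent inhibition.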

[8] = target: Tyrosine-protein kinase Fes/Fps (Homo sapiens) (UniProt P07332); test: Inhibition of recombinant full length His-tagged human FES cytoplasmic domain expressed in baculovirus expression system at 1 uM by FRET assay relative to control
[9] = target: Adrenergic receptor alpha-2 (Homo sapiens) (UniProt P08913+P18825+P18089); test: Binding affinity to alpha2 adrenergic receptor (unknown origin) at 10 uM relative to control; assay type: protein assay
In short: as §2

[10] = target: MAP/microtubule affinity-regulating kinase 3 (Homo sapiens) (UniProt P27448); test: Inhibition of recombinant full length GST-tagged human MARK3 expressed in baculovirus expression system at 1 uM by FRET assay relative to control
In short: as §1

[11] = target: Focal adhesion kinase 1 (Homo sapiens) (UniProt Q05397); test: Inhibition of recombinant full length GST-tagged human FAK expressed in baculovirus expression system at 1 uM by FRET assay relative to control
In short: as §1

[12] = target: Serine/threonine-protein kinase MRCK alpha (Homo sapiens) (UniProt Q5VT25); test: Inhibition of recombinant His-tagged human MRCKalpha expressed in baculovirus at 1 uM by FRET assay relative to control
In short: as §3

[13] = target: Tyrosine-protein kinase Yes (Homo sapiens) (UniProt P07947); test: Inhibition of recombinant full length GST-tagged human Yes expressed in baculovirus expression system at 1 uM by FRET assay relative to control
Tyrosine-protein kinase Yes (Homo sapiens), sequence (P07947 2-543 limits assumed): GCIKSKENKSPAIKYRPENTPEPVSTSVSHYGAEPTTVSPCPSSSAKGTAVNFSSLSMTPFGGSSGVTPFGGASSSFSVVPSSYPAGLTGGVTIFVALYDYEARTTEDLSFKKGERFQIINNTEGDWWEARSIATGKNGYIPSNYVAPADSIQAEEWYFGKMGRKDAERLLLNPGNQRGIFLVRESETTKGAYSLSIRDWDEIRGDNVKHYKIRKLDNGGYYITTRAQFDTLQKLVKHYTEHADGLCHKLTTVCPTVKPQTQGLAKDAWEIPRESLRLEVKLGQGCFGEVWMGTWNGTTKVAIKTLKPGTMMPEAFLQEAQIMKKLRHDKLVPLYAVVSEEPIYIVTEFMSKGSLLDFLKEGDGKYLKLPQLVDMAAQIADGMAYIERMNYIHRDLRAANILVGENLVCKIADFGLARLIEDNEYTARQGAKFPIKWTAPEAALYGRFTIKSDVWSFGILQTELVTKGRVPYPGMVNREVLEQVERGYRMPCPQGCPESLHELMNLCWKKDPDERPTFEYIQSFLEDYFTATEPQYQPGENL

[14] = target: Receptor-type tyrosine-protein kinase FLT3 (Homo sapiens, UniProt P36888); test: Inhibition of recombinant His-tagged human FLT3 cytoplasmic domain expressed in baculovirus expression system by FRET assay
[15] = target: Acetylcholinesterase (Homo sapiens) (UniProt P22303); test: Binding affinity to acetylcholinesterase (unknown origin) at 10 uM relative to control
In short: as §2

[16] = target: Myotonin-protein kinase (Homo sapiens) (UniProt Q09013); test: Inhibition of full length recombinant human DMPK expressed in baculovirus expression system at 1 uM by FRET assay relative to control
[17] = target: Mitogen-activated protein kinase kinase kinase 10 (Homo sapiens, UniProt Q02779); test: Inhibition of recombinant human full length GST-tagged MLK2 expressed in baculovirus expression system by FRET assay
[18] = target: Maternal embryonic leucine zipper kinase (Homo sapiens) (UniProt Q14680); test: Inhibition of recombinant GST-tagged human MELK expressed in baculovirus expression system at 1 uM by FRET assay relative to control
Maternal embryonic leucine zipper kinase (Homo sapiens), sequence (Q14680 whole entry, looked up): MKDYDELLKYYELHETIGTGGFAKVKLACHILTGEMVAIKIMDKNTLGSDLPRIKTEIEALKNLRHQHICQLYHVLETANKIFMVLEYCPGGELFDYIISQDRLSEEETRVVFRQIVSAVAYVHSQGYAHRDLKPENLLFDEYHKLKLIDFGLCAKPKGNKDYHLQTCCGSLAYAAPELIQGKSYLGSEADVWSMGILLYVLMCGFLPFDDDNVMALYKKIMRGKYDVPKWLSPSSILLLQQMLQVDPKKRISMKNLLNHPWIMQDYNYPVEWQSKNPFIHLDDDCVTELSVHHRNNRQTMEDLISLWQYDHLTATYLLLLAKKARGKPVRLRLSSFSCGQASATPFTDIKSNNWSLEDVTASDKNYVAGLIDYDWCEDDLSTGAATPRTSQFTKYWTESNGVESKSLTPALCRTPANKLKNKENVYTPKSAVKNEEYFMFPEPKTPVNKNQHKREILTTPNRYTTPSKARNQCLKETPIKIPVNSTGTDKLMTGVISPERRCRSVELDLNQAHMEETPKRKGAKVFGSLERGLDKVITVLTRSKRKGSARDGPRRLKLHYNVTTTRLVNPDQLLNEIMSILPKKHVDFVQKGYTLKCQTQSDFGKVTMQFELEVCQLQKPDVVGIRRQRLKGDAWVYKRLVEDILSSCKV
In short: as §3

[19] = target: Tyrosine-protein kinase BTK (Homo sapiens) (UniProt Q06187); test: Inhibition of recombinant full length His-tagged human BTK cytoplasmic domain expressed in baculovirus expression system at 1 uM by FRET assay relative to control
[20] = target: Peroxisome proliferator-activated receptor alpha (Homo sapiens) (UniProt Q07869); test: Binding affinity to recombinant human PPARalpha at 10 uM relative to control
Peroxisome proliferator-activated receptor alpha (Homo sapiens), sequence (Q07869 whole entry): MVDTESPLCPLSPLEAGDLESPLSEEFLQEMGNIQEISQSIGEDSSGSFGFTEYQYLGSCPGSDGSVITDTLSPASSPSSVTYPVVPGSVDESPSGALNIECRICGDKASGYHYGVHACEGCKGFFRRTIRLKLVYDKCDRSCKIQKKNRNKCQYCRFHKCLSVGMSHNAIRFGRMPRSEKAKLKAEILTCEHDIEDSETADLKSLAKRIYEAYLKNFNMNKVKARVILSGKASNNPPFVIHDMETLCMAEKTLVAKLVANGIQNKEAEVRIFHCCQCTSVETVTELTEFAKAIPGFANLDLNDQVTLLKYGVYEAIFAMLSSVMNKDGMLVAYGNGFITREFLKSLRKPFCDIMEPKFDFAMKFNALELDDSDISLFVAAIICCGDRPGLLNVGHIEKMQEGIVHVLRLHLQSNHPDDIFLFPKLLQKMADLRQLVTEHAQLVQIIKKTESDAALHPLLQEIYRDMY
In short: as §2

[21] = target: Histamine H2 receptor (Homo sapiens) (UniProt P25021); test: Binding affinity to recombinant human H2 receptor at 10 uM relative to control
In short: as §2

[22] = target: Tyrosine-protein kinase Lyn (Homo sapiens) (UniProt P07948); test: Inhibition of recombinant full length His-tagged human LYN expressed in baculovirus expression system at 1 uM by FRET assay relative to control
[23] = target: Dual specificity protein kinase CLK4 (Homo sapiens) (UniProt Q9HAZ1); test: Inhibition of full length recombinant GST-tagged human CLK4 expressed in baculovirus expression system at 1 uM by FRET assay relative to control
Dual specificity protein kinase CLK4 (Homo sapiens), sequence (Q9HAZ1 whole entry, looked up): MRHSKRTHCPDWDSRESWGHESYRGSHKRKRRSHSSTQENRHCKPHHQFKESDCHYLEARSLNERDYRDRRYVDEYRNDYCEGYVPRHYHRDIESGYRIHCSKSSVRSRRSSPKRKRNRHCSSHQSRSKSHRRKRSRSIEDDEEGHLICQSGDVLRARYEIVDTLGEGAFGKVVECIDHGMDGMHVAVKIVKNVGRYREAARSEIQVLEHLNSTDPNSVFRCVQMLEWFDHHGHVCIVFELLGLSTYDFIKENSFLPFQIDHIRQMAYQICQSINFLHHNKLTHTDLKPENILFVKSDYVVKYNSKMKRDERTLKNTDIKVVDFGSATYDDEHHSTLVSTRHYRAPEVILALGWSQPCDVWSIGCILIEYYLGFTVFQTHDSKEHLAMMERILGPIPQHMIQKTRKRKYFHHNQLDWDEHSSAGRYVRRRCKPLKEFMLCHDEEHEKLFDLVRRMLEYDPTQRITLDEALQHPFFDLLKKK

[24] = target: MAP kinase-interacting serine/threonine-protein kinase 2 (Homo sapiens) (UniProt Q9HBH9); test: Inhibition of recombinant human N-terminal full length GST-tagged MKNK2 expressed in baculovirus at 1 uM by FRET assay relative to control
MAP kinase-interacting serine/threonine-protein kinase 2 (Homo sapiens), sequence (Q9HBH9 whole entry, looked up, canonical isoform): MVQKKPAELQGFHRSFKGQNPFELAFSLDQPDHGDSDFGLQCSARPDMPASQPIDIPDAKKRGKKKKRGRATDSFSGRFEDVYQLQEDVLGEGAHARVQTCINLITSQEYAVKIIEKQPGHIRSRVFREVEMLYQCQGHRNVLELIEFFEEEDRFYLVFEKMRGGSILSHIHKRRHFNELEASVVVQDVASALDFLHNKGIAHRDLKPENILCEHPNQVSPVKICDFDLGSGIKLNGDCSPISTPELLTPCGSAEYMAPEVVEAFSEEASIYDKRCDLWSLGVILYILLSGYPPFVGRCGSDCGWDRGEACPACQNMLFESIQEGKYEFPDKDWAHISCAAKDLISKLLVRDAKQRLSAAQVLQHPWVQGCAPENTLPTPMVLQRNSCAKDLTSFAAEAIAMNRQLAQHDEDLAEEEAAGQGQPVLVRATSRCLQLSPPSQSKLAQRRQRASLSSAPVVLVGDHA

[25] = target: Casein kinase I isoform epsilon (Homo sapiens) (UniProt P49674); test: Inhibition of CK1epsilon1 (unknown origin) at 1 uM by FRET assay relative to control
Casein kinase I isoform epsilon (Homo sapiens), sequence (P49674 whole entry, looked up, the tested form may be a part, canonical isoform): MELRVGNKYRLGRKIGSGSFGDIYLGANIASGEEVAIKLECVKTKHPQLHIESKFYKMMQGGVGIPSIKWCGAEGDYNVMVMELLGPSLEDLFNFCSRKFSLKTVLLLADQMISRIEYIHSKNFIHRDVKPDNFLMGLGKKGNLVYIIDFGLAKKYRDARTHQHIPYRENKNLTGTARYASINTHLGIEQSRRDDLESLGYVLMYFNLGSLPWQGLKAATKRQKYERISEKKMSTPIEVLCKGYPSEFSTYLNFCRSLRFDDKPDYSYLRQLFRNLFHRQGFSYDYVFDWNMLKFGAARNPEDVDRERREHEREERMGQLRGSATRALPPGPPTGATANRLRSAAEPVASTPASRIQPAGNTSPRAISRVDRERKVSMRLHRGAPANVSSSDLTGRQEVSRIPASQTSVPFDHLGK

[26] = target: Tyrosine-protein kinase FRK (Homo sapiens) (UniProt P42685); test: Inhibition of recombinant full length GST-tagged human FRK cytoplasmoic domain expressed in baculovirus expression system at 1 uM by FRET assay relative to control
In short: as §1

[27] = target: Activin receptor type-2B (Homo sapiens) (UniProt Q13705); test: Inhibition of recombinant GST-tagged human ACVR2B catalytic domain (185 to 488 residues) expressed in baculovirus expression system at 1 uM by FRET assay relative to control
[28] = target: Mitogen-activated protein kinase kinase kinase 8 (Homo sapiens) (UniProt P41279); test: Inhibition of recombinant GST-tagged human Cot catalytic domain (30 to 397 residues) expressed in baculovirus expression system at 1 uM by FRET assay relative to control
[29] = target: Serine/threonine-protein kinase SIK2 (Homo sapiens) (UniProt Q9H0K1); test: Inhibition of SIK2 (unknown origin) at 1 uM by FRET assay relative to control

Serine/threonine-protein kinase D1 (Homo sapiens), sequence (Q15139 whole entry, looked up): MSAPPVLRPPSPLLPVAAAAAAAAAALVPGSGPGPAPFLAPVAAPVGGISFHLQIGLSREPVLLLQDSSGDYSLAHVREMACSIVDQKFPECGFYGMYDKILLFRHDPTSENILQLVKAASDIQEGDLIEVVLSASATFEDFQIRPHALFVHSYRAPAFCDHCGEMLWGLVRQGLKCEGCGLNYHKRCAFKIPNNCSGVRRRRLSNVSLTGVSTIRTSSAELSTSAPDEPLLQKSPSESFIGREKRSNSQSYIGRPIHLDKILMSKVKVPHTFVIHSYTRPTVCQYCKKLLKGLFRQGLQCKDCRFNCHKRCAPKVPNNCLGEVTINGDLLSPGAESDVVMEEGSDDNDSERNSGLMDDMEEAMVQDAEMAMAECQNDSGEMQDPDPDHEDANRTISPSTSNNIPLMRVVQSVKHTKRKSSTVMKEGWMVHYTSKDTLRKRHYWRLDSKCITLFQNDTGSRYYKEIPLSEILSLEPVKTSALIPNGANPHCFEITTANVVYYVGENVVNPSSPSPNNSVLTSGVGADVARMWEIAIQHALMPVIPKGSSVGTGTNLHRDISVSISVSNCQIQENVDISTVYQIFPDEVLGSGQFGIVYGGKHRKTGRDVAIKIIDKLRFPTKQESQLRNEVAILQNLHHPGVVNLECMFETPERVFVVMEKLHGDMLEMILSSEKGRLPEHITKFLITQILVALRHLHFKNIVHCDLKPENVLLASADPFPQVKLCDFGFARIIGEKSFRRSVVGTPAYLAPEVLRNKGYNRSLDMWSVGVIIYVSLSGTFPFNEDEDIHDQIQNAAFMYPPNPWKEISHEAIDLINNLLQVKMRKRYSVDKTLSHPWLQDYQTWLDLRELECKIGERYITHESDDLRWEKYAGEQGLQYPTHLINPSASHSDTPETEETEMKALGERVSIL

CC(C)n1nc(-c2cnc(N)c(OC(F)(F)F)c2)cc1[C@H]1[C@@H]2CN(C3COC3)C[C@@H]21
inhibition [1]: 20% | inhibition [2]: 3.6% | Activity [3]: > 50% | IC50 [4]: 1550 nM | inhibition [5]: 1.1% | inhibition [6]: 1.5% | inhibition [7]: 4.8% | inhibition [8]: 17.1% | Activity [9]: > 50% | inhibition [10]: 16.8% | inhibition [11]: 11.1% | inhibition [12]: 0.4% | inhibition [13]: 15.8% | IC50 [14]: 709 nM | Activity [15]: > 50% | inhibition [16]: 39.1% | IC50 [17]: 7880 nM | inhibition [18]: 30.4% | inhibition [19]: 9.9% | Activity [20]: > 50% | Activity [21]: > 50% | inhibition [22]: 15.6% | inhibition [23]: 14.5% | inhibition [24]: 12.3% | inhibition [25]: 1.5% | inhibition [26]: 14.4% | inhibition [27]: -0.8% | inhibition [28]: 14.3% | inhibition [29]: 10.8%

Nc1ncc(-c2cc([C@H]3[C@@H]4CN(C5COC5)C[C@@H]43)n(CC3CC3)n2)cc1C(F)(F)F
inhibition [1]: 10% | inhibition [2]: 3.5% | Activity [3]: > 50% | IC50 [4]: 383 nM | inhibition [5]: -3.8% | inhibition [6]: 8.7% | inhibition [7]: -0.6% | inhibition [8]: 21.1% | Activity [9]: > 50% | inhibition [10]: 14.1% | inhibition [11]: 10.4% | inhibition [12]: 4.3% | inhibition [13]: 29.8% | IC50 [14]: 238 nM | Activity [15]: > 50% | inhibition [16]: 58.5% | IC50 [17]: 5150 nM | inhibition [18]: 12.6% | inhibition [19]: 19.9% | Activity [20]: > 50% | Activity [21]: > 50% | inhibition [22]: 17.9% | inhibition [23]: 16.4% | inhibition [24]: 0.9% | inhibition [25]: 9.5% | inhibition [26]: 19.7% | inhibition [27]: -2.1% | inhibition [28]: 3.4% | inhibition [29]: 18.4%
